The target in data set [1] is Transcription factor p65 (Homo sapiens) (UniProt Q04206). The data set is described as follows: Inhibition of NF-kappaB p65 (unknown origin) by ELISA.
Data set [2] in a line: Cytotoxicity against human CCD-112CoN cells. In kind it is cell-based. As to conditions: read-out: ED50 (the source's name).
Another data set concerns HT-29. The data set is described as follows: Cytotoxicity against human HT-29 cells. In kind it is functional. The settings on record: read-out: ED50 (the source's name). In short, it runs like this:
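HT-29 human colon cancer cells, run by a previously described protocol on all isolates. Growth inhibition was reported as ED50, and a positive control compound was run alongside.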

SMILES strings stand for the structures. Bounds are passed on as bounds.

Chain of Transcription factor p65 (Homo sapiens) (Q04206 whole entry): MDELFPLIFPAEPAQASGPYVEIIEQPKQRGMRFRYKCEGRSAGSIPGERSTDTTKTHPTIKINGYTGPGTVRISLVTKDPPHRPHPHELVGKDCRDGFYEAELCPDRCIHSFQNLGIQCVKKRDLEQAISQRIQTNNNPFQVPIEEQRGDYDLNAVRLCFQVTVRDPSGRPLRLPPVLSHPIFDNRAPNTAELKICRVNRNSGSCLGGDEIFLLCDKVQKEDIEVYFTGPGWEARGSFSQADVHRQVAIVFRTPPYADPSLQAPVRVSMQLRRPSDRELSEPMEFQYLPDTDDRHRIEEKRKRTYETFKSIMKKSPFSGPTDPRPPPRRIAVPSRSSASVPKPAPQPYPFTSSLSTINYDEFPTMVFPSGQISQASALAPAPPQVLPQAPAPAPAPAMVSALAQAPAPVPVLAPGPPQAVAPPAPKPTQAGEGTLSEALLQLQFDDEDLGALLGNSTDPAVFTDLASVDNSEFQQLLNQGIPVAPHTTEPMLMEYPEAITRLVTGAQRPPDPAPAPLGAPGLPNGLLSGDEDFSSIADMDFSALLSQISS

Take `COC(=O)[C@H]1[C@@H](O)[C@@]2(O)c3c(OC)cc(OC)cc3O[C@@]2(c2ccc3c(c2)OCO3)[C@@H]1c1ccccc1`: the ED50 in data set [1] is 3.54 µM. Also, the CC50 in data set [2] was more than 50 µM. Moreover, the EC50 with HT-29 (Homo sapiens, HT-29) was determined as 0.002 µM.

In the case of `COC(=O)[C@H]1[C@@H](OC=O)[C@@]2(O)c3c(OC)cc(OC)cc3O[C@@]2(c2ccc3c(c2)OCO3)[C@@H]1c1ccccc1`, the CC50 in data set [2] was more than 50 µM. In the data set with HT-29 (Homo sapiens, HT-29), the EC50 amounted to 0.056 µM.

In data set [1], `COC(=O)[C@H]1[C@@H](O)[C@@]2(OC)c3c(OC)cc(OC)cc3O[C@@]2(c2ccc(OC)cc2)[C@@H]1c1ccccc1` registered an ED50 of more than 20 µM. Moreover, in data set [2], the CC50 is more than 50 µM. In the data set with HT-29 (Homo sapiens, HT-29), the EC50 was 4.9 µM.

For `CC(C)[C@H]1CC[C@]2(C)C(=O)CCC(C=O)=C[C@H]12`, in data set [1], the ED50 is 0.005 µM. Also, the EC50 in the data set on HT-29 (Homo sapiens, HT-29) was more than 20 µM.

For the molecule `CC1=CC(=O)CC(C)(C)[C@H]1CC[C@H](O)CO`, the ED50 in data set [1] was more than 20 µM. Moreover, the EC50 with HT-29 (Homo sapiens, HT-29) is more than 10 µM.

`C=C(CC[C@@H](CO)[C@H]1CC[C@@]2(C)[C@@H]3CC[C@H]4C(C)(C)[C@@H](O)CC[C@@]45C[C@@]35CC[C@]12C)C(C)C` yielded an ED50 in data set [1] of more than 20 µM. In the data set with HT-29 (Homo sapiens, HT-29), the EC50 is more than 10 µM.

As to `COc1ccc(-c2oc3cc(OC)cc(OC)c3c(=O)c2O)cc1`, the ED50 in data set [1] is more than 20 µM. Also, the EC50 with HT-29 (Homo sapiens, HT-29) was more than 10 µM.

For `COc1ccc([C@@]23Oc4cc(OC)cc(OC)c4[C@]2(OC)[C@H](O)C[C@H]3c2ccccc2)cc1`, the ED50 in data set [1] is more than 20 µM. Also, the EC50 in the data set on HT-29 (Homo sapiens, HT-29) was more than 10 µM.

Take `COc1cc(OC)c2c(c1)O[C@@]1(c3ccc4c(c3)OCO4)[C@H](c3ccccc3)C[C@@H](O)[C@@]21OC`: the ED50 in data set [1] was more than 20 µM. The CC50 in data set [2] is more than 50 µM. Moreover, in the data set with HT-29 (Homo sapiens, HT-29), the EC50 was found to be 0.96 µM.

`COC(=O)[C@H]1[C@@H](O)[C@@]2(OC)c3c(OC)cc(OC)cc3O[C@@]2(c2ccc3c(c2)OCO3)[C@@H]1c1ccccc1` gave an ED50 in data set [1] of more than 20 µM. Also, in data set [2], the CC50 is more than 50 µM. The EC50 in the data set with HT-29 (Homo sapiens, HT-29) was found to be 4.7 µM.

`COc1cc(OC)c2c(c1)O[C@@]1(c3ccc4c(c3)OCO4)[C@H](c3ccccc3)C[C@@H](O)[C@@]21O` yielded an ED50 in data set [1] of 0.33 µM. In data set [2], the CC50 is more than 50 µM. In addition, in the data set on HT-29 (Homo sapiens, HT-29), the EC50 was determined as 0.0067 µM.

The molecule `COC(=O)[C@H]1[C@@H](OC=O)[C@@]2(O)c3c(OC)cc(OC)cc3O[C@@]2(c2ccc(OC)cc2)[C@@H]1c1ccccc1` came in with an ED50 in data set [1] of more than 20 µM. In data set [2], the CC50 was more than 50 µM. Also, the EC50 in the data set on HT-29 (Homo sapiens, HT-29) came out at 0.019 µM.

`COc1ccc([C@]23Oc4cc(OC)cc(OC)c4[C@](O)(C2O)[C@@H](c2ccccc2)[C@@H]3C(=O)NCCCCNC(=O)/C(C)=C/CO)cc1` (stereo in doubt; 1) [listing 1 of 2 here]: the EC50 with HT-29 is more than 10 µM.

`COc1ccc([C@]23Oc4cc(OC)cc(OC)c4[C@](O)(C2O)[C@@H](c2ccccc2)[C@@H]3C(=O)NCCCCNC(=O)/C(C)=C/CO)cc1` (stereo in doubt; 1) [listing 2 of 2 here] came in with an ED50 in data set [1] of more than 20 µM.

As to `COc1ccc([C@]23Oc4cc(OC)cc(OC)c4[C@](O)(C2O)[C@@H](c2ccccc2)[C@@H]3C(=O)NCCCCNC(=O)/C(C)=C/CO)cc1` (stereo in doubt; 2) [listing 1 of 2 here], the CC50 in data set [2] is more than 50 µM. Further, the EC50 in the data set with HT-29 turned out to be 0.46 µM.

Regarding `COc1ccc([C@]23Oc4cc(OC)cc(OC)c4[C@](O)(C2O)[C@@H](c2ccccc2)[C@@H]3C(=O)NCCCCNC(=O)/C(C)=C/CO)cc1` (stereo in doubt; 2) [listing 2 of 2 here], in data set [1], the ED50 is 2.4 µM.

In data set [1], `COC(=O)[C@H]1[C@@H](O)[C@@]2(O)c3c(OC)cc(OC)cc3O[C@@]2(c2ccc(OC)cc2)[C@@H]1c1ccccc1` [AGLAFOLIN] showed an ED50 of more than 20 µM. In addition, in data set [2], the CC50 was more than 50 µM. For the same molecule, the EC50 in the data set with HT-29 (Homo sapiens, HT-29) worked out at 0.012 µM.

In the case of `CC(C)=C[C@H](O)[C@@H](O)[C@@H](CO)[C@H]1CC[C@@]2(C)[C@@H]3CC[C@H]4C(C)(C)[C@@H](O)CC[C@@]45C[C@@]35CC[C@]12C` [ARGENTEANOL], the ED50 in data set [1] was more than 20 µM. Also, in the data set on HT-29 (Homo sapiens, HT-29), the EC50 is more than 10 µM.

In data set [1], `CC1(C)[C@H](O)CC[C@]2(C)[C@H]3CC[C@@H]4[C@@H]([C@]5(C)CCC(=O)O5)CC[C@@]4(C)[C@]3(C)CC[C@@H]12` [CABRALEAHYDROXYLACTONE] gave an ED50 of more than 20 µM. Further, the EC50 in the data set with HT-29 (Homo sapiens, HT-29) is more than 10 µM.

`COc1ccc([C@@]23Oc4cc(OC)cc(OC)c4[C@]2(O)[C@H](O)[C@H](C(N)=O)[C@H]3c2ccccc2)cc1` [DIDESMETHYLROCAGLAMIDE] displayed an ED50 in data set [1] of more than 20 µM. Besides, in data set [2], the CC50 was more than 50 µM. Further, in the data set on HT-29 (Homo sapiens, HT-29), the EC50 came to 0.021 µM.

The molecule `CC1=CC(O)N(CCCCNC(=O)/C=C/c2ccccc2)C1=O` (configuration not stated) [GIGANTAMIDE A] showed an ED50 in data set [1] of more than 20 µM. In addition, in the data set with HT-29 (Homo sapiens, HT-29), the EC50 is more than 10 µM.

Regarding `CC(=O)O[C@H]1C(=O)[C@@]2(C)[C@H]([C@H](OC(=O)c3ccccc3)[C@]3(O)C[C@H](OC(=O)[C@H](O)[C@@H](NC(=O)c4ccccc4)c4ccccc4)C(C)=C1C3(C)C)[C@]1(OC(C)=O)CO[C@@H]1C[C@@H]2O` [PACLITAXEL], the CC50 in data set [2] turned out to be 23 µM. The EC50 in the data set on HT-29 (Homo sapiens, HT-29) was 0.001 µM.

For `CC(C)=CC(=O)[C@@H](O)[C@@H](C)[C@H]1CC[C@@]2(C)[C@@H]3CC[C@H]4C(C)(C)[C@@H](O)CC[C@@]45C[C@@]35CC[C@]12C` [PERVIRIDISINOL A], in data set [1], the ED50 is more than 20 µM. Further, in the data set with HT-29 (Homo sapiens, HT-29), the EC50 is more than 10 µM.

In turn, `CC(C)=C[C@H]1OC[C@@H]([C@H]2CC[C@@]3(C)[C@@H]4CC[C@H]5C(C)(C)[C@@H](O)CC[C@@]56C[C@@]46CC[C@]23C)[C@@H]1O` [PERVIRIDISINOL B] showed an ED50 in data set [1] of more than 20 µM. Further, the EC50 in the data set on HT-29 (Homo sapiens, HT-29) is more than 10 µM.

In turn, `C=C(CC[C@@H](CO)[C@H]1CC[C@@]2(C)[C@@H]3CC[C@H]4[C@H](C)[C@@H](O)CC[C@@]45C[C@@]35CC[C@]12C)C(C)C` [PERVIRIDISINOL C] displayed an ED50 in data set [1] of more than 20 µM. Also, the EC50 in the data set on HT-29 (Homo sapiens, HT-29) was more than 10 µM.

Turning to `COc1ccc([C@@]23Oc4cc(OC)cc(OC)c4[C@]2(O)[C@H](O)[C@H](C(=O)N(C)C)[C@H]3c2ccccc2)cc1` [ROCAGLAMIDE], the CC50 in data set [2] was more than 50 µM. Moreover, the EC50 with HT-29 (Homo sapiens, HT-29) was determined as 0.005 µM.

In data set [1], `COc1ccc([C@@]23Oc4cc(OC)cc(OC)c4[C@]2(O)[C@H](O)C[C@H]3c2ccccc2)cc1` [ROCAGLAOL] had an ED50 of 0.005 µM. Also, the CC50 in data set [2] is more than 50 µM. Also, the EC50 in the data set with HT-29 (Homo sapiens, HT-29) worked out at 0.0007 µM.

`COc1cc2ccc(=O)oc2cc1O` [SCOPOLETIN]: in data set [1], the ED50 is more than 20 µM. In the data set on HT-29 (Homo sapiens, HT-29), the EC50 is more than 10 µM.

For the origin of these results see ChEMBL document CHEMBL2331500, “Bioactive flavaglines and other constituents isolated from Aglaia perviridis” (J Nat Prod, 2013).
